# Assay results from paper PMC2925318 (Tetrahedron, 2010).
# Biological target: Concanavalin A (Con A) (Canavalia ensiformis, UniProt P02866)
# Type: binding
# Outline: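 Gold chip with mixed carboxyl/hydroxyl dithiol monolayer, aminoethoxyethyl mannoside coupled by EDC/NHS; hydroxyl-only reference flowcell. Con A (2 μM monomer) mixed 1:1 with test compound, equilibrated ≥1 h, then injected at 10 μL/min in 10 mM PBS pH 7.4, 25 °C. Methyl-mannose/HCl regeneration. Glycodendrimers run in triplicate, 2-fold series 50 μg/mL–39 ng/mL. Double-referenced equilibrium responses were fitted to a four-parameter logistic to give IC50.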
# Concanavalin A (Con A), sequence (P02866 164-281 limits assumed): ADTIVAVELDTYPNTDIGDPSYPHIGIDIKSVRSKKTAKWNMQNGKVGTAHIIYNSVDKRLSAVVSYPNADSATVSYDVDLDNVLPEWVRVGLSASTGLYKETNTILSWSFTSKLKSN
# Concanavalin A (Con A), sequence (P02866 30-148 limits assumed): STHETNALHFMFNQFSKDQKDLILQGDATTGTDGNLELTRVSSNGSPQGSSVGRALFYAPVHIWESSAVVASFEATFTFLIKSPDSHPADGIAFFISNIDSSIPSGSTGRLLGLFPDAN
smiles,measurement,value
CO[C@H]1O[C@H](CO)[C@@H](O)[C@H](O)[C@@H]1O [Methyl mannose],IC50,240 µM
